From ChEMBL document CHEMBL1153575, “Synthesis and in vitro anticancer activity of 2,4-azolidinedione-acetic acids derivatives” (2009) come the findings set out here.

Holding throughout (assay type): functional
One assay concerns MCF7. The experiment in a line: Cytotoxicity against human MCF7 cells assessed as cell growth at 100 uM after 48 hrs by sulforhodamine B assay. Particulars: MCF7, 48 h, read-out: Activity. The gist of the method:
(§1)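 Primary one-dose screen on a three-line panel (MCF7 breast, NCI-H460 lung, SF-268 CNS) at 10^-4 M. Cells were preincubated 24–48 h before a single addition of the agent, followed by 48 h incubation. Endpoint was SRB protein staining, reported as percent growth versus untreated controls.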

For a further assay, the system named is SF-268. In words: Cytotoxicity against human SF268 cells assessed as cell growth at 100 uM after 48 hrs by sulforhodamine B assay. The following applies: SF-268, 48 h, read-out: Activity. The method, boiled down: as §1
A general note: In SRB staining, fixed cells bind dye roughly in proportion to their protein.

In a further assay the test system is NCI-H460. The experiment in a line: Cytotoxicity against human NCI-H460 cells assessed as cell growth at 100 uM after 48 hrs by sulforhodamine B assay. Particulars: NCI-H460, 48 h, read-out: Activity. The method, boiled down: as §1
Another assay concerns MOLT-4. In words: Growth inhibition of human MOLT4 cells after 48 hrs by sulforhodamine B assay. The following applies: MOLT-4, 48 h; for CC50: read-out: pLC50 (the source's name) (converted); for TGI: read-out: pTGI (converted). The gist of the method: (§2)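 Five-concentration assay in about 60 human tumour lines, using 10-fold dilutions from 10^-4 to 10^-8 M with 48 h continuous exposure and an SRB protein endpoint. Percent growth at each level comes from time-zero, untreated-control and treated absorbances. GI50 is 50% lower net protein increase than control. Values beyond the tested range are given as greater or less than the extreme concentration.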

Another assay concerns SR. In words: Growth inhibition of human SR cells after 48 hrs by sulforhodamine B assay. The gist of the method:
as §2

The next assay has as its system HL-60(TB). In words: Growth inhibition of human HL-60(TB) cells after 48 hrs by sulforhodamine B assay. The following applies: HL-60, 48 h. The method, boiled down:
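Cells inoculated and preincubated 24–48 h in microtiter plates, then exposed continuously for 48 h to five 10-fold dilutions from 10^-4 to 10^-8 M. End point by sulforhodamine B protein staining, read spectrophotometrically against untreated controls and time-zero absorbance. Percent growth computed per concentration; GI50 taken where [(Ti−Tz)/(C−Tz)]×100 = 50, expressed as log molar value.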

In another assay the test system is CCRF-CEM. The experiment in a line: Growth inhibition of human CCRF-CEM cells after 48 hrs by sulforhodamine B assay. Particulars: for TGI: read-out: pTGI (converted). The method, boiled down:
as §2

A further assay concerns HOP-92. In words: Growth inhibition of human HOP92 cells after 48 hrs by sulforhodamine B assay. Particulars: HOP-92, 48 h; for TGI: read-out: pTGI (converted). The gist of the method: as §2
A further assay concerns K562. The experiment in a line: Growth inhibition of human K562 cells after 48 hrs by sulforhodamine B assay. The following applies: K562, 48 h. The gist of the method:
as §2

The next assay relates to U-251. The experiment in a line: Growth inhibition of human U251 cells after 48 hrs by sulforhodamine B assay. The following applies: U-251, 48 h. The gist of the method:
as §2

In another assay the test system is HCT-116. In words: Growth inhibition of human HCT116 cells after 48 hrs by sulforhodamine B assay. Particulars: HCT-116, 48 h. The gist of the method:
as §2

A further assay concerns A549. The experiment in a line: Growth inhibition of human A549 cells after 48 hrs by sulforhodamine B assay. Particulars: A549, 48 h. The gist of the method:
as §2

In another assay the test system is NCI-H226. The experiment in a line: Growth inhibition of human NCI-H226 cells after 48 hrs by sulforhodamine B assay. Particulars: NCI-H226, 48 h. The method, boiled down:
as §2

The next assay deals with ACHN. The experiment in a line: Growth inhibition of human ACHN cells after 48 hrs by sulforhodamine B assay. The gist of the method:
as §2

The next assay relates to SN12C. The experiment in a line: Growth inhibition of human SN12C cells after 48 hrs by sulforhodamine B assay. The method, boiled down: as §2
The subject of a further assay is MDA-MB-231. The experiment in a line: Growth inhibition of human MDA-MB-231 cells after 48 hrs by sulforhodamine B assay. Particulars: MDA-MB-231, 48 h. The method, boiled down:
as §2

The next assay deals with HOP-62. In words: Growth inhibition of human HOP62 cells after 48 hrs by sulforhodamine B assay. Particulars: HOP-62, 48 h. The method, boiled down:
as §2

The subject of another assay is RPMI-8226. In words: Growth inhibition of human RPMI8226 cells after 48 hrs by sulforhodamine B assay. Particulars: RPMI-8226, 48 h. The method, boiled down: as §2
Assay [1] in a line: Growth inhibition of human Hs 578T cells after 48 hrs by sulforhodamine B assay. The gist of the method:
as §2

The next assay has as its system M14. In words: Growth inhibition of human M14 cells after 48 hrs by sulforhodamine B assay. Particulars: M14, 48 h. The gist of the method:
as §2

Assay [2] in a line: Growth inhibition of human 786-O cells after 48 hrs by sulforhodamine B assay. Particulars: 786-0, 48 h. The method, boiled down: as §2
Setting [3] is: read-out: pLC50 (the source's name) (converted).

Regarding `O=C(CC1NC(=O)NC1=O)Nc1ccc(Cl)cc1` (stereo not drawn), the growth at 100 µM in the assay with MCF7 worked out at 115%; in the assay on SF-268 it was 114%; in the assay on NCI-H460, 121%.
The corresponding values for `O=C(CN1C(=O)CNC1=O)Nc1cccc(C(F)(F)F)c1` are 111%, 113% and 106%.
Take `O=C(CN1C(=O)N/C(=C\c2ccc(Cl)cc2)C1=O)Nc1ccccc1C(F)(F)F`: the GI50 (usually the concentration giving 50% growth inhibition) in the assay on MOLT-4 is 4.57 µM; in the assay with SR it was 0.309 µM; in the assay with HL-60(TB), 0.295 µM; in the assay on CCRF-CEM, 1.2 µM; with HOP-92, 18.2 µM; in the assay with K562, 5.37 µM. Further, the CC50 was 81.3 µM in the assay with MOLT-4, over 100 µM in the assay on HL-60(TB) (setting [3]) and over 100 µM with K562 (setting [3]). For the same compound, the TGI in the assay on MOLT-4 was 24 µM; in the assay with SR (read-out: pTGI (converted)) it was 12.6 µM; in the assay with HL-60(TB) (read-out: pTGI (converted)), 2 µM; with CCRF-CEM, over 100 µM; in the assay with HOP-92, 97.7 µM; in the assay with K562 (read-out: pTGI), over 100 µM. The results for the median lethal concentration (LC50) with SR, with CCRF-CEM and in the assay with HOP-92 were 52.5 µM, over 100 µM and over 100 µM, respectively.
For the compound `O=C(/C=C1\SC(=O)N(CC(=O)Nc2cccc(C(F)(F)F)c2)C1=O)Nc1ccc(Cl)cc1`, the results for the growth at 100 µM in the assay with MCF7, with SF-268 and in the assay with NCI-H460 were 103%, 100% and 108%, respectively.
With `O=C(CC1SC(=O)NC1=O)Nc1nccs1` (stereo not drawn), the growth at 100 µM in the assay with MCF7 stood at 115%; in the assay on SF-268 it was 114%; with NCI-H460 it was 116%.
For the compound `O=C(CN1C(=O)S/C(=C\c2ccc(Cl)cc2)C1=O)Nc1ccc(Cl)cc1`, the growth at 100 µM in the assay on MCF7 was determined as 102%; in the assay on SF-268, 105%; with NCI-H460, 101%.
`COc1ccc(/C=C2\SC(=O)N(CC(=O)Nc3nccs3)C2=O)cc1`: the growth at 100 µM was determined as 98% in the assay on MCF7, 107% with SF-268 and 98% with NCI-H460.
Take `O=C(CN1C(=O)N/C(=C\c2ccc(F)cc2)C1=O)Nc1ccccc1C(F)(F)F`: the growth at 100 µM in the assay on MCF7 is 87%; with SF-268 it was 100%; in the assay with NCI-H460, 119%.
As to `COc1ccc(/C=C2\NC(=O)N(CC(=O)Nc3ccc(OC)cc3)C2=O)cc1`, the concentration for 50% growth inhibition (GI50) was 0.195 µM in the assay on CCRF-CEM and 30.9 µM in the assay with U-251. Moreover, the LC50 in the assay on CCRF-CEM and in the assay with U-251 was over 100 µM each time. The TGI in the assay on CCRF-CEM and with U-251 (read-out: pTGI (converted)) was over 100 µM in each case.
In the case of `O=C(CN1C(=O)S/C(=C/c2ccc(Cl)cc2)C1=O)Nc1cccc(C(F)(F)F)c1`, the growth at 100 µM in the assay with MCF7 stood at 100%; with SF-268 it was 110%; in the assay on NCI-H460, 99%.
On to `O=C(/C=C1\SC(=O)N(CC(=O)Nc2ccccc2C(F)(F)F)C1=O)Nc1ccc(F)cc1`, for which the growth at 100 µM amounted to 74% in the assay on MCF7, 75% with SF-268 and 77% in the assay on NCI-H460.
On to `O=C(CN1C(=O)N/C(=C/c2ccc(Cl)cc2)C1=O)Nc1cccc(C(F)(F)F)c1`, for which the growth at 100 µM with MCF7 was found to be 58%; in the assay on SF-268 it was 100%; in the assay on NCI-H460, 4%. Further, the GI50 was 13.8 µM in the assay with HCT-116; 10.7 µM in the assay with A549; 13.2 µM in the assay with NCI-H226; 2.51 µM in the assay with MOLT-4; 14.5 µM with ACHN; 12 µM in the assay with SN12C. The 50% growth inhibitory concentration (GI50) in the assay on MDA-MB-231 is 4.57 µM; with HOP-62, 12.6 µM; with CCRF-CEM, 13.5 µM; in the assay with HOP-92 it was 5.37 µM; in the assay with RPMI-8226, 0.01 µM; in assay [1], 10.5 µM. Moreover, the GI50 in the assay with M14 was 14.5 µM; in assay [2] it was 13.8 µM. For the same compound, the LC50 (usually the concentration that kills 50% of the test population) with HCT-116 was over 100 µM; in the assay on SN12C it was 100 µM; in the assay on MDA-MB-231, over 100 µM; with HOP-62, 69.2 µM; in the assay on CCRF-CEM, over 100 µM; in the assay on HOP-92, over 100 µM. In addition, the median lethal concentration (LC50) in the assay with RPMI-8226 is 28.2 µM. Further, the TGI in the assay on HCT-116 (read-out: pTGI (converted)) was 66.1 µM; in the assay with A549 (read-out: pTGI), over 100 µM; in the assay with NCI-H226 (read-out: pTGI (converted)), 46.8 µM; with MOLT-4 it was over 100 µM; in the assay on ACHN (read-out: pTGI (converted)), 28.8 µM; with SN12C (read-out: pTGI (converted)) it was 34.7 µM. Besides, the TGI is 22.9 µM in the assay on MDA-MB-231 (read-out: pTGI (converted)); 29.5 µM with HOP-62 (read-out: pTGI (converted)); over 100 µM in the assay on CCRF-CEM; 28.8 µM in the assay on HOP-92; 6.92 µM with RPMI-8226 (read-out: pTGI (converted)); 77.6 µM in assay [1] (read-out: pTGI (converted)). Moreover, the TGI in the assay on M14 (read-out: pTGI) is over 100 µM; in assay [2] (read-out: pTGI (converted)), 35.5 µM. Also, the CC50 in the assay on A549 (setting [3]) was over 100 µM; in the assay with NCI-H226 (setting [3]), over 100 µM; with MOLT-4, over 100 µM; in the assay with ACHN (setting [3]), 56.2 µM; in [1] (setting [3]), over 100 µM; in the assay with M14 (setting [3]), over 100 µM. Also, the CC50 in [2] (setting [3]) is 89.1 µM.
Consider `O=C(CC1NC(=O)NC1=O)Nc1nccs1` (stereo not drawn), for which the growth at 100 µM was 111% in the assay on MCF7, 114% in the assay with SF-268 and 108% in the assay with NCI-H460.
The corresponding values for `O=C(/C=C1\SC(=O)N(CC(=O)Nc2ccc(Cl)cc2)C1=O)Nc1ccc(Cl)cc1` are 111%, 116% and 107%.
`O=C(CN1C(=O)S/C(=C\C=C\c2ccccc2)C1=O)Nc1ccc(Cl)cc1`: the figures for the growth at 100 µM in the assay with MCF7, with SF-268 and in the assay on NCI-H460 were 92%, 98% and 108%, respectively.
The corresponding values for `O=C(/C=C1\SC(=O)N(CC(=O)Nc2ccccc2C(F)(F)F)C1=O)Nc1ccc(Cl)cc1` are 61%, 86% and 87%.
